Laboratory results published in ChEMBL document CHEMBL1148541, “Biological evaluation of 1-alkyl-3-phenylthioureas as orally active HDL-elevating agents” (Bioorg Med Chem Lett, 2006).

What was measured:
Rattus norvegicus [1] = species on record: Rattus norvegicus; assay: Increase in liver enzyme Alkaline phosphatase; type: functional; design: concentration or dose not given beside the values
Rattus norvegicus [2] = assay: Increase of Apolipoprotein A-I level in cholesterol-fed male rats at 62 mg/kg/day relative to control; type: functional
Procedure, shortened: (§1)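 Drug mixed into diet, fed ad libitum for 8 days to groups of six male Sprague–Dawley rats on a cholesterol diet. Serum Apo A-I measured by SDS–polyacrylamide gel electrophoresis or by rat competition ELISA. Reported as % change versus untreated controls, with significance set at p < 0.05.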

Rattus norvegicus [3] = assay: Increase of HDL level in cholesterol-fed male rats by FPLC method at 62 mg/kg/day relative to control; type: functional
Procedure, shortened: (§2)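 Groups of six male Sprague–Dawley rats on a cholesterol diet received drug in the diet, ad libitum, for 8 days. Serum lipoproteins separated by FPLC, adapted for robotic automation, and cholesterol quantitated enzymatically by colorimetry. HDL given as % change versus untreated controls, with significance set at p < 0.05.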

Rattus norvegicus [4] = assay: Weight gain in cholesterol-fed male rats at 62 mg/kg/day relative to control; type: functional
Procedure, shortened: (§3)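 Groups of six male Sprague–Dawley rats on a cholesterol diet received the compound in the diet, ad libitum, over 8 days. Body weight gain is reported as % change relative to untreated controls.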

Rattus norvegicus [5] = assay: Increase of HDL level in cholesterol-fed male rats by ultracentrifugation method at 62 mg/kg/day relative to control; type: functional
Procedure, shortened: (§4)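 Cholesterol-fed male Sprague–Dawley rats, six per group, given drug in the diet ad libitum for 8 days. Serum lipoproteins separated by classical ultracentrifugation and HDL cholesterol measured by an enzymatic colorimetric method. Expressed as % change versus untreated controls, with significance set at p < 0.05.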

Rattus norvegicus [6] = assay: Triglyceride level in cholesterol-fed male rats at 62 mg/kg/day relative to control; type: functional
Procedure, shortened: (§5)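 Male Sprague–Dawley rats on a cholesterol diet, in groups of six, received the compound in the diet ad libitum for 8 days. Serum triglycerides are expressed as % change relative to untreated controls, with significance at p < 0.05 versus controls.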

Rattus norvegicus [7] = assay: Increase of total cholesterol level in cholesterol-fed male rats at 62 mg/kg/day relative to control; type: functional
Procedure, shortened: (§6)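 Dietary (ad libitum) dosing of groups of six male Sprague–Dawley rats on a cholesterol diet for 8 days. Serum total cholesterol was quantitated enzymatically by a colorimetric method and expressed as % change relative to untreated controls, with significance at p < 0.05.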

Rattus norvegicus [8] = assay: Increase of HDL level in cholesterol-fed male rats by FPLC method at 55 mg/kg/day relative to control; type: functional; procedure, shortened: as §2
Rattus norvegicus [9] = assay: Weight gain in cholesterol-fed male rats at 55 mg/kg/day relative to control; type: functional; procedure, shortened: as §3
Rattus norvegicus [10] = species on record: Rattus norvegicus; assay: Increase in liver enzyme Alanine aminotransferase; type: functional
Rattus norvegicus [11] = assay: Triglyceride level in cholesterol-fed male rats at 55 mg/kg/day relative to control; type: functional; procedure, shortened: as §5
Rattus norvegicus [12] = species on record: Rattus norvegicus; assay: Increase in liver enzyme Aspartate aminotransferase; type: functional; design: concentration or dose not given beside the values
Rattus norvegicus [13] = assay: Increase of Apolipoprotein A-I level in cholesterol-fed male rats at 55 mg/kg/day relative to control; type: functional; procedure, shortened: as §1
Rattus norvegicus [14] = assay: Increase of total cholesterol level in cholesterol-fed male rats at 55 mg/kg/day relative to control; type: functional; procedure, shortened: as §6
Rattus norvegicus [15] = assay: Increase of HDL level in cholesterol-fed male rats by ultracentrifugation method at 55 mg/kg/day relative to control; type: functional; procedure, shortened: as §4
Rattus norvegicus [16] = assay: Increase of Apolipoprotein A-I level in cholesterol-fed male rats at 78 mg/kg/day relative to control; type: functional; procedure, shortened: as §1
Rattus norvegicus [17] = assay: Increase of total cholesterol level in cholesterol-fed male rats at 78 mg/kg/day relative to control; type: functional; procedure, shortened: as §6
Rattus norvegicus [18] = assay: Triglyceride level in cholesterol-fed male rats at 78 mg/kg/day relative to control; type: functional; procedure, shortened: as §5
Rattus norvegicus [19] = assay: Increase of HDL level in cholesterol-fed male rats by FPLC method at 78 mg/kg/day relative to control; type: functional; procedure, shortened: as §2
Rattus norvegicus [20] = assay: Increase of HDL level in cholesterol-fed male rats by ultracentrifugation method at 78 mg/kg/day relative to control; type: functional
Procedure, shortened: (§7)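 Compound given in the diet, ad libitum, to groups of six male Sprague–Dawley rats on a cholesterol diet for 8 days. Serum lipoproteins were separated by classical ultracentrifugation, and HDL cholesterol was quantitated by an enzymatic colorimetric method. Results are reported as % change relative to untreated controls, with significance at p < 0.05 versus controls.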

Rattus norvegicus [21] = assay: Weight gain in cholesterol-fed male rats at 78 mg/kg/day relative to control; type: functional; procedure, shortened: as §3
Rattus norvegicus [22] = assay: Increase of Apolipoprotein A-I level in cholesterol-fed male rats at 63 mg/kg/day relative to control; type: functional; procedure, shortened: as §1
Rattus norvegicus [23] = assay: Increase of HDL level in cholesterol-fed male rats by ultracentrifugation method at 63 mg/kg/day relative to control; type: functional; procedure, shortened: as §4
Rattus norvegicus [24] = assay: Increase of HDL level in cholesterol-fed male rats by FPLC method at 63 mg/kg/day relative to control; type: functional; procedure, shortened: as §2
[25] = biological target: T1, Peroxisome proliferator-activated receptor alpha (Rattus norvegicus, UniProt P37230); assay: Activity against PPAR-alpha
T1 sequence (P37230 whole entry): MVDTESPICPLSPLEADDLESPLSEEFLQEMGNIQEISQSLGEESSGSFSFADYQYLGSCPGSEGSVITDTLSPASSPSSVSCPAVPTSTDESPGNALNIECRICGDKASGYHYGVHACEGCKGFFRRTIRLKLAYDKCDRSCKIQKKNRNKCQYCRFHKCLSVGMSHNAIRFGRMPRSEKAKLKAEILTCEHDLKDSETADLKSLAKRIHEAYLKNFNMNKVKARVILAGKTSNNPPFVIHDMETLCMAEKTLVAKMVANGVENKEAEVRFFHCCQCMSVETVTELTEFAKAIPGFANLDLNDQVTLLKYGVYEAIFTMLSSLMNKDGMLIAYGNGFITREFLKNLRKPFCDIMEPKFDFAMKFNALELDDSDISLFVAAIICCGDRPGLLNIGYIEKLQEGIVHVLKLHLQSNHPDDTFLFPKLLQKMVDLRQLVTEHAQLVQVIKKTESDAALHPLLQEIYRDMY

Rattus norvegicus [26] = assay: Weight gain in cholesterol-fed male rats at 63 mg/kg/day relative to control; type: functional; procedure, shortened: as §3
Rattus norvegicus [27] = assay: Increase of total cholesterol level in cholesterol-fed male rats at 63 mg/kg/day relative to control; type: functional; procedure, shortened: as §6
Rattus norvegicus [28] = assay: Triglyceride level in cholesterol-fed male rats at 63 mg/kg/day relative to control; type: functional; procedure, shortened: as §5
[29] = biological target: T2, Peroxisome proliferator-activated receptor delta (Homo sapiens, UniProt Q03181); assay: Activity against PPAR-delta
T2 sequence (Q03181 whole entry): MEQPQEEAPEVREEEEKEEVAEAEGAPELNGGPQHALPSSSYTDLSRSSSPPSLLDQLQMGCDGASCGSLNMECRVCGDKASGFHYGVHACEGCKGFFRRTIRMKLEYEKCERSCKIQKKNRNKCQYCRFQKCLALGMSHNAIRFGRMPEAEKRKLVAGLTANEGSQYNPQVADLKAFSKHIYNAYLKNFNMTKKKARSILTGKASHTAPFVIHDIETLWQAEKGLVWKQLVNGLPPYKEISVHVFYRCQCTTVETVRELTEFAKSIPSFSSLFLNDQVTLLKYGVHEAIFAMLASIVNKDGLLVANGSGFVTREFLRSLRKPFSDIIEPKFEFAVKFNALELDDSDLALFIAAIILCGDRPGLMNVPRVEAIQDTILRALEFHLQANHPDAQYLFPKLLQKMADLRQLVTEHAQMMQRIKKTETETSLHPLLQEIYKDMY

Rattus norvegicus [30] = assay: Increase of HDL level in cholesterol-fed male rats by ultracentrifugation method at 77 mg/kg/day relative to control; type: functional; procedure, shortened: as §7
Rattus norvegicus [31] = assay: Increase of HDL level in cholesterol-fed male rats by FPLC method at 77 mg/kg/day relative to control; type: functional; procedure, shortened: as §2
Rattus norvegicus [32] = assay: Increase of Apolipoprotein A-I level in cholesterol-fed male rats at 77 mg/kg/day relative to control; type: functional; procedure, shortened: as §1
Rattus norvegicus [33] = assay: Weight gain in cholesterol-fed male rats at 77 mg/kg/day relative to control; type: functional; procedure, shortened: as §3
Rattus norvegicus [34] = assay: Triglyceride level in cholesterol-fed male rats at 77 mg/kg/day relative to control; type: functional; procedure, shortened: as §5
Rattus norvegicus [35] = assay: Increase of total cholesterol level in cholesterol-fed male rats at 77 mg/kg/day relative to control; type: functional; procedure, shortened: as §6
Rattus norvegicus [36] = assay: Increase of HDL cholesterol in normal-fed rat at 80 mg/kg/day; type: functional
Cynomolgus monkey = assay: Increase of HDL cholesterol in chow-fed cynomolgus monkey at 12 mg/kg/day; type: functional, Macaca fascicularis
Rattus norvegicus [37] = assay: Increase of total cholesterol level in cholesterol-fed male rats at 79 mg/kg/day relative to control; type: functional; procedure, shortened: as §6
Rattus norvegicus [38] = assay: Increase of HDL level in cholesterol-fed male rats by ultracentrifugation method at 79 mg/kg/day relative to control; type: functional; procedure, shortened: as §7
Rattus norvegicus [39] = assay: Triglyceride level in cholesterol-fed male rats at 79 mg/kg/day relative to control; type: functional; procedure, shortened: as §5
Canis familiaris = assay: Increase of HDL cholesterol in normal-fed dog at 35 mg/kg/day; type: functional, Canis lupus familiaris
Hamster [40] = assay: Increase of HDL cholesterol in normal-fed hamster at 52 mg/kg/day; type: functional, Cricetulus griseus
Rhesus monkey = assay: Increase of HDL cholesterol in chow-fed rhesus monkey at 12 mg/kg/day; type: functional, Macaca mulatta
Hamster [41] = assay: Increase of HDL cholesterol in chow-fed hamster at 64 mg/kg/day; type: functional, Cricetulus griseus
Rattus norvegicus [42] = assay: Increase of Apolipoprotein A-I level in cholesterol-fed male rats at 79 mg/kg/day relative to control; type: functional; procedure, shortened: as §1
Rattus norvegicus [43] = assay: Increase of HDL level in cholesterol-fed male rats by FPLC method at 79 mg/kg/day relative to control; type: functional; procedure, shortened: as §2
Rattus norvegicus [44] = assay: Weight gain in cholesterol-fed male rats at 79 mg/kg/day relative to control; type: functional; procedure, shortened: as §3

## CCC/N=C(\S)Nc1cc(C)ccc1C
Rattus norvegicus [1]
  Activity: 75%
Rattus norvegicus [2]
  Activity: 72%
Rattus norvegicus [3]
  Activity: 278%
Rattus norvegicus [4]
  Activity: -38%
Rattus norvegicus [5]
  Activity: 127%
Rattus norvegicus [6]
  Activity: -59%
Rattus norvegicus [7]
  Activity: 29%

## CCCC/N=C(\S)Nc1cc(Cl)ccc1C
Rattus norvegicus [8]
  Activity: 203%
Rattus norvegicus [9]
  Activity: -53%
Rattus norvegicus [10]
  Activity: 93%
Rattus norvegicus [11]
  Activity: -44%
Rattus norvegicus [1]
  Activity: 44%
Rattus norvegicus [12]
  Activity: 79%
Rattus norvegicus [13]
  Activity: 38%
Rattus norvegicus [14]
  Activity: 39%
Rattus norvegicus [15]
  Activity: 100%

## CCC/N=C(\S)Nc1cc(Cl)ccc1OC
Rattus norvegicus [1]
  Activity: 44%
Rattus norvegicus [16]
  Activity: 58%
Rattus norvegicus [17]
  Activity: 49%
Rattus norvegicus [18]
  Activity: -43%
Rattus norvegicus [19]
  Activity: 97%
Rattus norvegicus [20]
  Activity: 99%
Rattus norvegicus [21]
  Activity: -6%

## CC[C@@H]1CCCCN1/C(S)=N/c1cc(Cl)ccc1C
Rattus norvegicus [1]
  Activity: 105%
Rattus norvegicus [12]
  Activity: 80%
Rattus norvegicus [22]
  Activity: 30%
Rattus norvegicus [23]
  Activity: 129%
Rattus norvegicus [24]
  Activity: 614%
[25]
  EC50: > 100 µM
Rattus norvegicus [26]
  Activity: -105%
Rattus norvegicus [27]
  Activity: 167%
Rattus norvegicus [28]
  Activity: -54%
[29]
  EC50: > 100 µM

## Cc1ccc(Cl)cc1/N=C(\S)NC(C)(C)C
Rattus norvegicus [30]
  Activity: 30%
Rattus norvegicus [31]
  Activity: 22%
Rattus norvegicus [32]
  Activity: 60%
Rattus norvegicus [33]
  Activity: 9%
Rattus norvegicus [34]
  Activity: -31%
Rattus norvegicus [35]
  Activity: -15%

## Cc1ccc(Cl)cc1N/C(S)=N/CC(C)C
Rattus norvegicus [36]
  Activity: 75%
Cynomolgus monkey
  Activity: 100%
Rattus norvegicus [37]
  Activity: -11%
Rattus norvegicus [38]
  Activity: 104%
[25]
  EC50: > 100 µM
Rattus norvegicus [39]
  Activity: -54%
Canis familiaris
  Activity: 50%
Hamster [40]
  Activity: 44%
Rhesus monkey
  Activity: 75%
[29]
  EC50: > 100 µM
Hamster [41]
  Activity: 15%
Rattus norvegicus [42]
  Activity: 77%
Rattus norvegicus [43]
  Activity: 260%
Rattus norvegicus [44]
  Activity: -12%

## CCC/N=C(\S)Nc1cc(Cl)ccc1C
Rattus norvegicus [8]
  Activity: 292%
Rattus norvegicus [9]
  Activity: -78%
Rattus norvegicus [11]
  Activity: -54%
[25]
  EC50: > 100 µM
Rattus norvegicus [13]
  Activity: 54%
[29]
  EC50: > 100 µM
Rattus norvegicus [14]
  Activity: 6%
Rattus norvegicus [15]
  Activity: 83%
